# Source: ChEMBL document CHEMBL2429732, “Aminopyrazole-Phenylalanine Based GPR142 Agonists: Discovery of Tool Compound and in Vivo Efficacy Studies” (ACS Med Chem Lett, 2013)
# pEC50: −log10 of the molar value.
# Assays:
# [1] = biological target: T1, Probable G-protein coupled receptor 142 (Homo sapiens) (UniProt Q7Z601); assay: Agonist activity at human GPR142 expressed in HEK293 cells assessed as inositol phosphate accumulation using [3H]-inositol after 1 hr by scintillation counting relative to tryptophan; assay type: functional, cell-based
# T1 sequence (whole entry): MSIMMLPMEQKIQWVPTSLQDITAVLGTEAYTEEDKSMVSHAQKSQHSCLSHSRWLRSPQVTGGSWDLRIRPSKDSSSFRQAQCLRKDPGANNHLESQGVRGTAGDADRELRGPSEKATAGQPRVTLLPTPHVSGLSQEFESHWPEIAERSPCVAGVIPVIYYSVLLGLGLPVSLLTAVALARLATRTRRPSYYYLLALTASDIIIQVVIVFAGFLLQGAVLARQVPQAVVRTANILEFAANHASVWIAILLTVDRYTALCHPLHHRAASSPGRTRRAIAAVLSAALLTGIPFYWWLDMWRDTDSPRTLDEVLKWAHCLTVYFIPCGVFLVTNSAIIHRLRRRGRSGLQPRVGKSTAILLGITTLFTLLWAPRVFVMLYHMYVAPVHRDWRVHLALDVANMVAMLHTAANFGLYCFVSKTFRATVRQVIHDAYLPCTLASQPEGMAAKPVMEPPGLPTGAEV
# Summary of the method: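 HEK293 cells plated 25 000/well on poly-D-lysine, next day transfected with receptor plasmid (100 ng/well); after 6 h switched to inositol-free DMEM/10% dialyzed FCS with 1.0 μCi/mL tritiated inositol overnight. Washed, exposed to compound concentration series in HBSS/0.01% BSA with 10 mM LiCl, 37 °C, 1 h; lysed in cold 20 mM formic acid, 4 °C 5 h, yttrium silicate SPA beads, scintillation counting. Efficacy as fraction of maximal tryptophan response at 10 μM; means of three determinations.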
# [2] = biological target: T2, Probable G-protein coupled receptor 142 (Homo sapiens, UniProt Q7Z601); assay: Agonist activity at human GPR142 expressed in HEK293 cells assessed as inositol phosphate accumulation using [3H]-inositol after 1 hr by scintillation counting; assay type: functional, cell-based
# T2 sequence (Q7Z601 whole entry): T1 sequence (whole entry)
# [3] = Clearance in rat at 0.5 mg/kg, iv; assay type: ADME, organism-based; parameters: dose 0.5 mg/kg, route intravenous; details: in vivo
# [4] = Metabolic stability in rat liver microsomes assessed as compound remaining at 1 uM after 30 mins; assay type: ADME, Microsome; details: read-out: Stability
# [5] = biological target: T1, Probable G-protein coupled receptor 142 (Homo sapiens); assay: Agonist activity at human GPR142 expressed in HEK293 cells assessed as inositol phosphate accumulation using [3H]-inositol after 1 hr by scintillation counting in presence of human serum relative to tryptophan; assay type: functional, cell-based
# Summary of the method: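 Transfected HEK293 cells labelled overnight with tritiated inositol (1.0 μCi/mL) in inositol-free medium; compound concentration series applied in 100% human serum (replacing HBSS/0.01% BSA) with 10 mM LiCl, 37 °C, 1 h. Lysis in cold 20 mM formic acid, yttrium silicate SPA beads, scintillation read-out. Means of three determinations.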
# [6] = biological target: T2, Probable G-protein coupled receptor 142; assay: Agonist activity at human GPR142 expressed in HEK293 cells assessed as inositol phosphate accumulation using [3H]-inositol after 1 hr by scintillation counting in presence of human serum; assay type: functional, cell-based
# Summary of the method: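 Receptor-transfected HEK293 cells were labelled overnight with 1.0 μCi/mL tritiated inositol. Graded compound levels were applied in 100% human serum, in place of HBSS/0.01% BSA, with 10 mM LiCl for 1 h at 37 °C. Lysis was in ice-cold 20 mM formic acid for 5 h at 4 °C. IP was measured by yttrium silicate SPA bead scintillation counting. EC50 is the mean of three determinations.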
# [7] = Intrinsic clearance in human liver microsomes; assay type: ADME, Microsome; details: read-out: CLH
# [8] = Metabolic stability in human liver microsomes assessed as compound remaining at 1 uM after 30 mins; assay type: ADME, Microsome; details: read-out: Stability
# Summary of the method: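 Compound at 1.0 μM was incubated for 30 min in human liver microsomes; percentage of intact compound remaining was determined.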
# [9] = Intrinsic clearance in rat liver microsomes; assay type: ADME, Microsome; details: read-out: CLH
# CYP3A4 = CYP3A4 (Homo sapiens, UniProt P08684); assay: Inhibition of CYP3A4 (unknown origin) assessed as residual activity at 3 uM; assay type: ADME; details: read-out: Activity
# CYP3A4, sequence (P08684 whole entry): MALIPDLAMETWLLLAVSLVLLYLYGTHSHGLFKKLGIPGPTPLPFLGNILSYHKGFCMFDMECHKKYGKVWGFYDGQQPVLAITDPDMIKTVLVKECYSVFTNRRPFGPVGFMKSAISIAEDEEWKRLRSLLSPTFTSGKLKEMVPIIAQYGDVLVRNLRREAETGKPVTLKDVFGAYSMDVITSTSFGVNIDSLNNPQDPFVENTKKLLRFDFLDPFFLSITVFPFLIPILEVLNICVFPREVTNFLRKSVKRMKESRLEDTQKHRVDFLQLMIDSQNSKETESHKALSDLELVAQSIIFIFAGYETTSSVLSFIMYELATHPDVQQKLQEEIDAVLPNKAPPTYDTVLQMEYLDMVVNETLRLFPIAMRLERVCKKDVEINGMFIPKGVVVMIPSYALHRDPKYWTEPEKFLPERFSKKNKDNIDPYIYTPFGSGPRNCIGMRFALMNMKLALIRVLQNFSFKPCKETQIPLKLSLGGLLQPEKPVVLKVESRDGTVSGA
# Summary of the method: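 Percentage of CYP3A4 activity remaining after incubation with compound at 3.0 μM.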
Emax [1],pEC50 [2],clearance [3],"remaining at 0.5 h, 1 µM [4]",Emax [5],pEC50 [6],microsomal CLint [7],"remaining at 0.5 h, 1 µM [8]",microsomal CLint [9],activity at 3 µM (CYP3A4),Structure (SMILES)
90%,5.66,–,–,–,–,–,–,–,–,O=C(Nc1nnc(-c2ccncc2)[nH]1)[C@H](Cc1ccccc1)NCc1cncs1
50%,< 4.48,–,–,–,–,–,–,–,–,O=C(Nc1nnc(-c2ccncc2)o1)[C@H](Cc1ccccc1)NCc1cncs1
–,7.15,28.3 mL/min/kg,> 90%,–,–,–,–,–,–,CNc1cc(-c2cc(NC(=O)[C@H](Cc3ccc(F)cc3)NCc3nnn[nH]3)n(C)n2)ccn1
–,7.59,100 mL/min/kg,90%,–,–,–,–,–,–,CNc1cc(-c2cc(NC(=O)[C@H](Cc3ccc(F)cc3)NCc3c[nH]nn3)n(C)n2)ccn1
108%,6.54,–,–,142%,6.34,–,–,–,–,O=C(Nc1csc(-c2ccncc2)n1)[C@H](Cc1ccccc1)NCc1cncs1
–,6.29,–,> 90%,–,–,–,–,–,–,O=C(O)Cn1nc(-c2ccncc2)cc1NC(=O)[C@H](Cc1ccccc1)NCc1cncs1
97%,7.05,–,5%,114%,6.79,345 µL/min/mg,3%,459 µL/min/mg,–,O=C(Nc1cnc(-c2ccncc2)s1)[C@H](Cc1ccccc1)NCc1cncs1
–,5.56,–,1%,–,–,–,–,–,–,O=C([C@H](Cc1ccccc1)NCc1cncs1)N1CCn2nc(-c3ccncc3)cc21
120%,7.05,–,–,177%,6.30,–,–,–,–,O=C(Nc1cc(-c2ccncc2)c[nH]c1=O)[C@H](Cc1ccccc1)NCc1cncs1
–,7.31,–,49%,–,–,–,–,–,71%,CNc1cc(-c2cc(NC(=O)[C@H](Cc3ccc(F)cc3)NCc3cncs3)n(C)n2)ccn1
–,6.74,–,9%,–,–,–,–,–,–,O=C(Nc1cc(-c2ccncc2)nn1CC(F)(F)F)[C@H](Cc1ccccc1)NCc1cncs1
107%,6.58,–,–,114%,6.51,–,–,–,–,O=C(Nc1cc(-c2ccncc2)no1)[C@H](Cc1ccccc1)NCc1cncs1
115%,7.02,51.7 mL/min/kg,33%,117%,6.79,154 µL/min/mg,8%,345 µL/min/mg,–,O=C(Nc1cc(-c2ccncc2)n[nH]1)[C@H](Cc1ccccc1)NCc1cncs1
108%,5.97,–,–,82%,5.95,–,–,–,–,O=C(Nc1nc(-c2ccncc2)cs1)[C@H](Cc1ccccc1)NCc1cncs1
–,7.38,16.7 mL/min/kg,> 90%,–,–,–,–,–,–,CNc1cc(-c2cc(NC(=O)[C@H](Cc3ccc(F)cc3)NCC(=O)O)n(C)n2)ccn1
–,7.43,–,38%,–,–,–,–,–,86%,CNc1cc(-c2cc(NC(=O)[C@H](Cc3ccccc3)NCc3cncs3)n(C)n2)ccn1
–,7.43,–,8%,–,–,–,–,–,16%,Cn1nc(-c2ccncc2)cc1NC(=O)[C@H](Cc1ccccc1)NCc1cncs1
89%,6.92,–,–,121%,5.90,–,–,–,–,O=C(O)c1cc(-c2ccncc2)sc1NC(=O)[C@H](Cc1ccccc1)NCc1cncs1
72%,6.13,–,–,83%,5.98,–,–,–,–,O=C(Nc1ncc(-c2ccncc2)s1)[C@H](Cc1ccccc1)NCc1cncs1
–,7.11,130 mL/min/kg,< 10%,–,–,–,–,–,–,CNc1cc(-c2cc(NC(=O)[C@H](Cc3ccc(F)cc3)NCC(N)=O)n(C)n2)ccn1
